Columns and labels:
MS2 coat protein [1] = assay: apparent Kd, MS2 coat protein; higher = weaker binding; RNA-MaP array
Summary of the method: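 Apparent Kd is the median of per-cluster binding-curve fits for designed RNAs transcribed from sequenced DNA templates on an Illumina sequencing chip. The RNAs were incubated at room temperature with fluorescently labeled MS2 coat protein at 1.5 nM to 3 μM, with or without input ligand, and designs measured on fewer than 10 clusters were excluded.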

MS2 coat protein [2] = assay: apparent Kd, MS2 coat protein; higher = weaker binding; RNA-MaP array; FMN 200 µM where present
Summary of the method: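 In 100 mM Tris-HCl pH 7.5, 80 mM KCl, 4 mM MgCl2, BSA, DTT, yeast tRNA and Tween-20, SNAP-549-labelled MS2 coat protein was titrated from 0.7 or 1.5 nM, doubling to 3 µM, over designs transcribed by stalled E. coli RNA polymerase on Illumina sequencing-chip clusters. This was done first without ligand, then with ligand held constant. After green signal was normalised to red-channel RNA signal and control-cluster median Fmax, the apparent Kd was taken as the median of filtered per-cluster binding-curve fits.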

[3] = designed as: OFF switch for flavin mononucleotide, no ligand
[4] = ligand present: flavin mononucleotide, designed as: OFF switch for flavin mononucleotide
[5] = designed as: ON switch for flavin mononucleotide, no ligand
[6] = ligand present: flavin mononucleotide, designed as: ON switch for flavin mononucleotide
[7] = designed as: ON switch for tryptophan, no ligand
[8] = ligand present: tryptophan, designed as: ON switch for tryptophan
[9] = designed as: OFF switch for tryptophan, no ligand
[10] = ligand present: tryptophan, designed as: OFF switch for tryptophan

Row | Sequence | apparent Kd (MS2 coat protein [1]; [3]) [nM] | apparent Kd (MS2 coat protein [1]; [4]) [nM] | apparent Kd (MS2 coat protein [1]; [5]) [nM] | apparent Kd (MS2 coat protein [1]; [6]) [nM] | other results
1 | GCACGACAUGAGGAUCACCCAUGUGAGGAUAUACUACAUCAGGAACACGCUAUGCACGGUAGAAGGCACGGGAG | 16.4 | 15.6 |  |  | 
2 | UCUGCGUCAGUCAGGAUAUGUUGCCAAAUUAUGGCACAGAAGGGACAUGAGGAUCACCCAUGUAGCGUCUCCGU | 10.2 | 10.4 |  |  | 
3 | AAUCAUAAUAAAGGAUAUACAACACAACAGGUGGUAGAAGGAUAUGGAGAUGGAACACACAUGAGGAUCACCCAUGUAAAUAGC |  |  | 13 | 9.95 | 
4 | CAUUAAACAGCAGGAUAUACUAGUGUGAUACUGGUAGAAGGGCUCCUCACCCACAUGAGGAUCACCCAUGUGACAUCUACCUUA |  |  | 314 | 146 | 
5 | UCAUACAUGAGGAUCACCCAUGUUCGUGGGCGAGGACCGGUACGGCCGCCACUCGUACUAACGGUUUCUUAAACUUCCUUUCGAG |  |  |  |  | apparent Kd (MS2 coat protein [1]; [7]): 25.6 nM; apparent Kd (MS2 coat protein [1]; [8]): 17.2 nM
6 | GUGCUGAAUACGUAGGAUAUAGUGUGUGCGACAUGAGGAUCACCCAUGUAAAUUGCCCAUCAGAGCUAGAAGGACGAAUCUUCGUG |  |  | 15.5 | 8.78 | 
7 | ACAAGGCUUACAGGAUAUGUGCGUCAUACAAAACAUGAGGAUCACCCAUGUGCCCCAGCGUCUUCACAGAAGGGUACAAGCGUU |  |  | 26.6 | 12.4 | 
8 | UCGUCGCUUCAGAAGGACAGACAAUCGUGCACUGUAGGAUAUGAGACGCGACAUGAGGAUCACCCAUGUGAACGGUUCGUAUAA | 25.1 | 53 |  |  | 
9 | ACUAGACAUGAGGAUCACCCAUGUGAGGAUAUCUUGCUAUGCACUAUGGGCCAACGGAAGAGAAGGCACUGGGA | 45.7 | 93.2 |  |  | 
10 | AGUCAAGAGUAGAAGGGUGGAAAUUCGGUCGACACAGGAUAUACUUCAGGAGCCAGAAGACAAUAACAUGAGGAUCACCCAUGU |  |  | 14.1 | 9.27 | 
11 | AGGAACGUAGAGAAGGGAUCAAUUCGGUACAUGAGGAUCACCCAUGUGAUGGCCAAACUUCGAAAUCAGGAUAUCUCAUAAUAC |  |  | 18.4 | 14.2 | 
12 | CUAACCACAAUAGGAUAUCGGGCUCGUUUCAUUGCUGCAAAACAUGAGGAUCACCCAUGUCCGUCCGAGAAGGAUUGUAAGAAU |  |  | 92.1 | 14.8 | 
13 | CCAAGAGUACUAGGAUAUUCCGGCCACGCACAUGAGGAUCACCCAUGUGAGACUCUCAGACGGUCGAAGAAGGAGUUGCAGGCU | 34.8 | 30.9 |  |  | 
14 | AAGCUGGAGAAUACAUGAGGAUCACCCAUGUGGCUUCAUGCCUAGGAUAUUAGUGUGCAGAACUGUAAGAAGGAGGAUCUUUAA | 10.3 | 8.56 |  |  | 
15 | UGUUUACAUGAGGAUCACCCAUGUGUUAUCGUAUUAGGAUAUGCAUGACGAUGAUUUUCGGCAGAAGGAAUGCGCA |  |  | 439 | 101 | 
16 | ACUUGUGAGUCGGCCGCCACUCACCGGUAGUGUCACUCGUUCACAAACAUGAGGAUCACCCAUGUGAGGACCGGGACAGUCGGGU |  |  |  |  | apparent Kd (MS2 coat protein [1]; [9]): 17.2 nM; apparent Kd (MS2 coat protein [1]; [10]): 25.8 nM
17 | GCUCGUUGCAUGGAUACCAGUUGAUAGGCCGCCUCCGGAUACAUGAGGAUCACCCAUGUCAACCCUUGGCAGCCACCCAAUAGGG |  |  |  |  | apparent Kd (MS2 coat protein [1]; designed as: OFF switch for theophylline, no ligand): 9.36 nM; apparent Kd (MS2 coat protein [1]; ligand present: theophylline, designed as: OFF switch for theophylline): 18.1 nM
18 | CUCGUCAACUCGGCCGCCACUGACGUGUGGUCAGGCCUGUAGAAACACAUGAGGAUCACCCAUGUCAGGACCGGGAGCUUUAUUA |  |  |  |  | apparent Kd (MS2 coat protein [1]; [9]): 46.9 nM; apparent Kd (MS2 coat protein [1]; [10]): 58.2 nM

Row | Sequence | apparent Kd (MS2 coat protein [1]; [3]) [nM] | apparent Kd (MS2 coat protein [1]; [4]) [nM] | apparent Kd (MS2 coat protein [1]; [5]) [nM] | apparent Kd (MS2 coat protein [1]; [6]) [nM] | other results
19 | GAUAACAUGAGGAUCACCCAUGUGGCGUCGCGAGGACCGGUACGGCCGCCACUCGGCAGUUCAACUCGAAUAUAGUGAUCGAAGU |  |  |  |  | apparent Kd (MS2 coat protein [1]; [7]): 138 nM; apparent Kd (MS2 coat protein [1]; [8]): 87.5 nM
20 | GUACGGUGAGGAUAUCGUUAAGAUGUGGACAGGCCUACAUACGAGAAGGCACAUGAGGAUCACCCAUGUUCAUA | 21.5 | 18.8 |  |  | 
21 | GGUGACCCUGUUCCACAUGAGGAUCACCCAUGUUACCACUAUUAGGAUAUGCUUACAUGUACACUGCAGAAGGAAUAGGUAAGA | 103 | 442 |  |  | 
22 | GCCAGUGUCUAGGAUAUCACGCCGCGUUGCAGGUGAGAAGGAGACACAUGAGGAUCACCCAUGUGUCCGAUAGG | 7.12 | 9.49 |  |  | 
23 | AUUCCAAUAGGAUAUACAUGAGGAUCACCCAUGUGAUGAGCCCGUAAGACAGACGUCAGUAGAAGGAUUAGGAA | 24.5 | 31.7 |  |  | 
24 | AAUAGUUCUGGAGGAUAUUGUACAUGAGGAUCACCCAUGUUAUCUACUGCUAUGGUUGACCUGCGCAAGAAGGCCACGUUCCUG | 12.6 | 20.5 |  |  | 
25 | GCGGGUUACCCAGAAUGAGAAACAUGAGGAUCACCCAUGUAGAAGGAUAUAGAGUCUUGGUCUGCCUAGAAGGUCUAUAAUUGA | 20.5 | 19.9 |  |  | 
26 | AACUAACAUAGUUAACAACAUGAGGAUCACCCAUGUCGCAUGUAGGAUAUGGUAGAGGACACAACCCAGAAGGACAUAACAUAA |  |  | 41.9 | 22.9 | 
27 | AUAAAACGAGUGCAGGAUAUUCCGUCGCGCACAUGAGGAUCACCCAUGUCAAUUGGGCAUCGUACGAAGAAGGGCAAAUACCAGCG |  |  | 116 | 76.4 | 
28 | UGUUGCAGCCACAUGAGGAUCACCCAUGUGCUCAGGAUCGUUGAGGAUAUCGAGGUAGGGUCAGCCGAGAAGGCAAGGGUCGCG |  |  | 10.5 | 8.64 | 
29 | CACAACGGUAGUUAGGAUAUCCAUAUGCGUACAUGAGGAUCACCCAUGUAAUUACAGAAAUGAUAGGAGAAGGAACGCAUCCGAAA |  |  | 33.3 | 21 | 
30 | CGACUGAAUAGGCAGUACACAUGAGGAUCACCCAUGUUAGCAAGAAGGCAAGAGCCAGCGGAGCUUGAGGAUAUUGAAGAUCUC |  |  | 27.2 | 27.4 | 
31 | CCAAGCAUAAUAGAUACCAGUCGUAUACCUCCAACAUGAGGAUCACCCAUGUGCUCAGUUGACCCUUGGCAGCUAUGCCUAUAGA |  |  |  |  | apparent Kd (MS2 coat protein [1]; designed as: ON switch for theophylline, no ligand): 39.6 nM; apparent Kd (MS2 coat protein [1]; ligand present: theophylline, designed as: ON switch for theophylline): 25.8 nM
32 | GCAUACAGCAAGAAGGUGGCAUCGACUAUGGCCCAAGGAUAUUGCGGUACUACAUGAGGAUCACCCAUGUGUUCAUGAUUAUAG |  |  | 35.5 | 30.2 | 
33 | CUGUAUGAUGUAGGAUAUACAAUAAUAUUGUUAGUAGAAGGACAUGAGGAUCACCCAUGUAAAUUAAUUUUAAUUAUUUUUGCG |  |  |  |  | apparent Kd (MS2 coat protein [2]; [3]): 47.2 nM; apparent Kd (MS2 coat protein [2]; [4]): 36.6 nM
34 | GUCGGAAACGACAAAAGUAGCAUACGAGAAGGCUGAUCCACGACAUGAGGAUCACCCAUGUAGUUAGAGGAUAUUGGAUGCUAC |  |  |  |  | apparent Kd (MS2 coat protein [2]; [5]): 61.6 nM; apparent Kd (MS2 coat protein [2]; [6]): 12.9 nM
35 | GCCAUCGCAUGAGGAUAUGGUCACCUUUGGUGACCAGAAGGCAUGUCAUAAGACAUGAGGAUCACCCAUGUAGUUAAGAUGGCA |  |  |  |  | apparent Kd (MS2 coat protein [2]; [5]): 843 nM; apparent Kd (MS2 coat protein [2]; [6]): 48 nM
36 | UUCUUACAUGAGGAUCACCCAUGUCAGGAUAUCUCCGCACUGCGCUUGCGCAGUGCAUAGAGAAGGGACAGGCU |  |  |  |  | apparent Kd (MS2 coat protein [2]; [3]): 55 nM; apparent Kd (MS2 coat protein [2]; [4]): 50.2 nM
